# Shown are actives, neighbours in structure and some others; about 1.8% of the full set was active somewhere.
# TCR-CD3 inh: human TCR-CD3 binding inhibition | TAMRA-labeled TCR probe fluorescence, biochemical | inhibition, % at 9.4 µM | actives 0.37% (n = 360,000) | AID 651800; in the data active = inhibition above about 19%;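 note: recombinant mutant TCR 2C K166C tagged with TAMRA read by polarization; 0% = receptor in buffer alone and 100% = receptor with positive control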
# PME-1 inh: blocks human protein phosphatase methylesterase 1. recombinant PME-1, FP-Rh probe fluorescence polarization. Q9Y570. actives 0.53% (n = 320,000). inhibition, % at 5.9 µM;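 active = inhibition above the campaign mean of all compounds plus 3 SD, cut at about 26% in these data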;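 note: competitive labeling of PME-1 active site by serine hydrolase directed probe; 0% = PME-1 with DMSO and 100% = wells lacking PME-1 enzyme; inhibitors block probe labeling so polarization falls and inhibition rises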
# Fam108B counter: counter-screen for RBBP9 inhibitors: inhibitors of mouse Fam108B. recombinant Fam108B, FP-Rh probe fluorescence polarization. inhibition, % at 9.51 µM. actives 0.33% (n = 300,000). AID 1947;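 active = inhibition above the screen mean inhibition plus 3 SD, computed separately per campaign, cut at about 18% in these data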;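 note: inhibitors lower polarization as less probe binds the enzyme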
# HTRA1 inhibitor: inhibitors of human serine peptidase HTRA1; Q92743; recombinant HTRA1, FP-rhodamine activity-based probe, fluorescence polarization; inhibition, % at 5.96 µM; actives 0.5% (n = 340,000); AID 504803; in the data active = inhibition above about 36%;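 note: 0% = enzyme with DMSO and 100% = wells lacking enzyme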
# SIAE inh: inhibitors of human sialic acid acetylesterase SIAE. Q9HAT2. SIAE FP-Rh probe binding, fluorescence polarization. inhibition, % at 9.66 µM. actives 0.69% (n = 370,000). AID 1053197;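 active = inhibition above a cutoff: mean of compounds within the control limits plus 3 SD of those, cut at about 17% in these data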;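 note: 0% = plate median of compound wells and 100% = probe without SIAE protein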
# mABHD4 FP: ABHD4 (mouse) inhibition, primary FP screen; purified mABHD4, FP-Rh probe fluorescence polarization; Q8VD66; inhibition, % at 8.92 µM; AID 720543; actives 0.54% (n = 370,000);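 active = inhibition exceeding the mean over every tested compound plus 3 SD, cut at about 30% in these data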;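 note: 0% = plate median of compound wells and 100% = S159A mutant with DMSO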
# Target sequence (Q8VD66 whole entry, looked up): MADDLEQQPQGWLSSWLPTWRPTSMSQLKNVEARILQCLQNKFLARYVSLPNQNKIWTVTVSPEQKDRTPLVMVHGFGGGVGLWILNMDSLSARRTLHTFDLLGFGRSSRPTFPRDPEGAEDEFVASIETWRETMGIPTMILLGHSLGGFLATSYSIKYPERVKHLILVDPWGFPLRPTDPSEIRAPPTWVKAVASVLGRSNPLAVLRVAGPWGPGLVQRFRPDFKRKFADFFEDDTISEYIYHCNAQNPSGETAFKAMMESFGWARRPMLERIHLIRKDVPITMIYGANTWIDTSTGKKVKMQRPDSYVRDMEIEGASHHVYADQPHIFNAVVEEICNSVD
#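 Test system: mABHD4 protein; Read-out basis: % inhibition; Incubation: 45 min + 60 min at 25 °C; Repeats: single replicate; Technique: fluorescence polarization with parallel and perpendicular emission, 525/598 nm; Compound: 8.92 µM, single dose; Benchmarks: full inhibition S159A mutant plus DMSO, zero as sample-well median.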
# HTRA1 inh conf: HTRA1 (human) inhibition, confirmation; inhibition, % at 5.96 µM; recombinant HTRA1, FP-rhodamine activity-based probe, fluorescence polarization; actives 66% (n = 1,600); shares compounds with HTRA1 inhibitor;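 active = mean inhibition over three repeats above a set limit taken from the earlier primary screen, cut at about 37% in these data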;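 note: 0% = HTRA1 with DMSO and 100% = wells lacking HTRA1; inhibitors block probe binding so polarization drops and inhibition rises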
# * hit, by the source's call; · = no result shown; + = active, no number.
SMILES,TCR-CD3 inh,PME-1 inh,Fam108B counter,HTRA1 inhibitor,SIAE inh,mABHD4 FP,HTRA1 inh conf
O=C(O)Cc1ccc(N=Nc2c(O)c(C(=O)O)cc3ccccc23)cc1,10,-11,-2,45*,7,22,43*
Oc1ccc(N=Nc2ccccc2C(F)(F)F)c2cccnc12,-3,3,3,54*,2,7,75*
CCOc1ccc(C(=O)NCC(=O)NC(C)CCc2ccccc2)cc1OCC (configuration not stated),5,·,·,-4,-9,-6,·
O=C(NC(Cc1ccccc1)C(=O)O)/C(=C/c1ccc(Br)cc1)NC(=O)c1ccc(Br)o1 (configuration not stated),-1,-1,2,-4,1,1,·
O=C(Oc1c(CN2CCOCC2)cc(Cl)c2cccnc12)c1ccccc1Cl,-5,10,7,37*,16,12,39*
C=CCN(C)CC#Cc1ccc(C)cc1,·,·,·,·,-3,5,·
COC(=O)C1=C(C)N(Cc2ccc(C(F)(F)F)cc2)C(=NCc2ccccc2C(F)(F)F)NC1c1cccc(Cl)c1 (configuration not stated),-4,·,·,·,-4,7,·
CN(C)CCCNc1cc(C(C)(C)C)nc2c(-c3ccc(Cl)cc3)cnn12,-9,6,5,49*,6,26,70*
Cc1cc(C)cc(-n2c(C)c3c(C)nnc(C)c3c2C)c1,5,6,-1,40*,4,-6,12
CCN(C(C)=O)c1cnc(C=NNC(N)=S)c2ccccc12,5,·,·,-6,-2,7,·
Cn1c(CCN2CCN(c3ccccn3)CC2)nc2cc(NS(=O)(=O)c3ccc(Cl)cc3)ccc21,5,-3,11,-1,5,0,·
COC(=O)C1=C(C)NC2=C(C(=O)c3ccccc32)C1c1cccc(OC)c1 (configuration not stated),-2,2,4,3,4,21,·
Cc1cc(N=Nc2ccccc2)c(NCC(O)C(O)C(O)CO)cc1C (configuration not stated),-7,13,4,45*,4,14,39*
O=C(Oc1c(Cl)cc(Cl)c2cccnc12)c1cccs1,-5,2,-3,45*,10,15,24
O=C(N/N=C/c1c[nH]c2ccccc12)c1ccc(O)c(O)c1,6,10,-3,53*,5,27,82*
CCOC(=O)C1C2C=CC3(CN(c4ccc(Cl)c(F)c4)C(=O)C13)O2 (configuration not stated),-6,0,2,3,-7,1,·
C=C(C)C#CCNCc1ccccc1,·,·,·,·,2,4,·
CCOc1ccc(N2C(=O)CS/C2=C(\C(Cl)=C(Cl)Cl)[N+](=O)[O-])cc1,·,3,7,42*,·,·,+
O=C(Nc1ccccc1)c1cccc(C(F)(F)F)c1,2,-1,5,-5,0,2,·
OCCN1CCN(Cc2cc(Cl)c3cccnc3c2O)CC1,6,-5,1,52*,4,4,54*
Cc1ccc(-n2c(SCC(=O)Nc3ccccc3-c3ccccc3)nnc2-c2cccnc2)cc1,·,·,·,·,-1,1,·
Cc1ccc(Cn2c(=N)c(C(=O)NCc3ccco3)cc3c(=O)n4ccccc4nc32)cc1,8,3,-2,42*,-3,12,-36
COc1ccc(N2CCCN(CC(=O)Nc3ccc(Cl)cc3)CC2)cc1,·,·,·,·,12,-1,·
O=C1/C(=C\c2cccc(O)c2O)SC(=S)N1Cc1ccccc1,-2,-5,10,54*,-6,13,65*
NS(=O)(=O)c1ccc2c(c1)C1C=CCC1C(C1CC=CCC1)N2 (configuration not stated),1,18,15,64*,10,26,38*
SMILES,TCR-CD3 inh,PME-1 inh,Fam108B counter,HTRA1 inhibitor,SIAE inh,mABHD4 FP,HTRA1 inh conf
Nc1ncnc(Oc2cccc3cccnc23)c1[N+](=O)[O-],-5,2,0,40*,-3,-7,34
O=C(/C=C/c1ccco1)Oc1cc(Br)cc(/C=N/NC(=O)c2ccccc2O)c1,12,-3,-12,84*,3,15,143*
O=C(O)CCN1C(=O)/C(=C/c2ccc(-c3nc4ccccc4s3)o2)SC1=S,9,15,11,8,-10,27,·
O=C(OCC(=O)N1CCN(C(=O)COC(=O)c2ccccc2NCCO)CC1)c1ccccc1NCCO,-3,·,·,-1,6,3,·
Cc1cccc(NC(=O)Oc2ccc(Cl)c3cccnc23)c1,-2,·,·,54*,11,-1,41*
CC(C)C[C@H]1COc2ccc(Cl)cc2S(=O)(=O)N1Cc1cn(Cc2ccc(C(F)(F)F)cc2)nn1,·,·,·,·,-3,4,·
CC(OP(=O)(O)C(NC(=O)[C@H](Cc1ccc(O)cc1)NC(=O)OC(C)(C)C)C(C)C)C(=O)O (some centres not stated),·,·,·,·,8,2,·
COCCCN1C(=O)[C@H](CC(=O)N2CCCCC2)[C@]2(C(=O)OC)CCCCC=C12,·,·,·,·,6,6,·
O=C(CCCCCN1C(=O)C2C3C=CC(C3)C2C1=O)Nc1ccc2ncccc2c1 (configuration not stated),·,·,·,·,-2,6,·
Cc1cc(N(CCO)CCO)ccc1C(c1ccc(N(CCO)CCO)cc1C)c1ccccc1Cl,6,11,2,41*,10,16,30
O=S(=O)(Nc1ccc(-c2nc3cccnc3s2)cc1)c1cccs1,5,0,1,-6,-5,-9,·
CC1(C)CCCN(C(=O)c2ccc3c(c2NCCO)C(=O)c2ccccc2C3=O)C1,-17,0,0,42*,6,5,39*
CC(=O)NC(C)c1cc(Cl)c2cccnc2c1O (configuration not stated),-1,8,·,41*,1,4,52*
Cc1ccc2nc(-c3cc(N)cc(N)c3)oc2c1,0,9,2,37*,0,16,22
COc1ccc(OC)c(CN2C(=O)CSCCC2(C)c2nnnn2C2CCCC2)c1 (configuration not stated),·,·,·,·,-3,4,·
CCc1ccc(NC(=O)CSc2n[nH]c(=O)n2C2CC2)cc1,-1,·,·,4,-7,0,·
NC(Cc1ccc(C(F)(F)F)cc1)c1csc(NC(=O)Nc2ccccc2)n1 (configuration not stated),-6,·,·,·,6,-8,·
COC(=O)C1=C(C)NC(=O)/C1=C\c1cc(C)n(-c2cccc(C)c2)c1C,3,10,8,52*,5,22,38*
C=CCN1[C@H](Cc2ccccc2)COc2cc(N3CCSCC3)ccc2S1(=O)=O,·,·,·,·,-11,0,·
Cc1ccc(N=Nc2ccc(O)c3ncccc23)cc1,5,8,6,50*,3,16,70*
COC(CNC(=O)[C@H](Cc1ccccc1)NCC(=O)NC1CCCCC1)OC,·,·,·,·,4,2,·
Cc1ccc(NC(=O)CSc2nnnn2-c2cccnc2)c(C)c1,3,5,0,8,0,5,·
Cc1ccc(N2CC(C(=O)N3CCN(c4ccccn4)CC3)CC2=O)cc1 (configuration not stated),-1,·,·,-4,-4,-2,·
O=C1/C(=C\c2ccc(O)c(O)c2)SC(=S)N1Cc1ccccc1,-51,·,·,-100,-71,-112,·

# From PubChem BioAssay
